Calls of active or inactive are those of the source. The calls are words filed in the database; no cut-off is given here.
How the values were obtained:
Plasmodium falciparum = test: Antiplasmodial activity against blood stage of chloroquine-sensitive Plasmodium falciparum NF54 by parasite lactate dehydrogenase assay; assay type: functional, organism-based
Procedure, shortened: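 Asexual P. falciparum was kept in continuous culture (modified Trager–Jensen) and read out by parasite lactate dehydrogenase. DMSO stocks were 20 mg/ml, tested as suspensions and diluted 2-fold in complete medium to 10 concentrations. Chloroquine and artesunate served as references. IC50 came from non-linear dose–response fitting; values are the mean of three observations.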

[1] = Cytotoxicity against human HuH7 cells assessed as effect on cell proliferation at 1 to 10 uM by Alamar Blue assay; assay type: cell-based; conditions: huh-7, 10 µM
Procedure, shortened: (§1)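 Huh-7 viability was measured by Alamar Blue in parallel with the 48 h sporozoite infection assay, in RPMI 1640/10% FBS/HEPES medium at 37 °C and 5% CO2. The initial screen tested each compound at […], scoring cell confluence and proliferation.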

Plasmodium berghei [2] = test: Antiplasmodial activity against liver-stage of Plasmodium berghei expressing firefly luciferase infected in human Huh-7 cells after 48 hrs by bioluminescence assay; assay type: functional, organism-based; conditions: Huh-7, Liver
Procedure, shortened: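 Huh-7 hepatoma cells were grown in RPMI 1640 with 10% FBS, NEAA, glutamine and 10 mM HEPES pH 7, at 37 °C and 5% CO2, and seeded at 1.0 × 10^4 per well the day before. Compound medium went on about 1 h before fresh A. stephensi sporozoites of firefly-luciferase P. berghei, followed by centrifugation at 1700 g for 5 min. Luminescence was read 48 h post-infection, and IC50 came from dose–response.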

[3] = Cytotoxicity against human HuH7 cells assessed as cell viability by Alamar Blue assay; assay type: cell-based, Huh-7; procedure, shortened: as §1
[4] = Selectivity index, ratio of CC50 for human HuH7 cells to IC50 for liver-stage of Plasmodium berghei expressing firefly luciferase infected in human Huh-7 cells; assay type: functional
Plasmodium berghei [5] = test: Ratio of primaquine IC50 to compound IC50 for liver-stage of Plasmodium berghei expressing firefly luciferase infected in human Huh-7 cells; assay type: functional
Plasmodium berghei [6] = test: Antiplasmodial activity against Plasmodium berghei ANKA expressing luciferase infected in C57Bl/6J mouse assessed as reduction of liver parasite load at 50 mg/kg, po administered 8 hrs prior to parasite infection measured after 24 hrs; assay type: functional, organism-based; conditions: in the assay text read “measured after 47 hrs” for “measured after 24 hrs”
Procedure, shortened: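 C57Bl/6J mice were inoculated intravenously with 5 × 10^3 luciferase-expressing P. berghei ANKA sporozoites from A. stephensi salivary glands. Drug was given at 50 mg/kg by oral gavage as a sunflower-oil suspension from a DMSO stock, 8 h before, at, and 24 h after infection; controls got vehicle. Livers were homogenized in guanidine thiocyanate denaturing solution 47 h post-infection to quantify parasite load.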

| Compound | IC50 (Plasmodium falciparum) [nM] | IC50 (Plasmodium berghei [2]) [nM] | Activity [1] | CC50 [3] [µM] | Ratio CC50/IC50 [4] | Ratio IC50 (Plasmodium berghei [5]) | Activity (Plasmodium berghei [6]) |
| --- | --- | --- | --- | --- | --- | --- | --- |
| CCOC(=O)c1c(C)nc(NCCCC(C)Nc2cc(OC)cc3cccnc23)nc1-c1ccccc1 (stereo unspecified) | 4320 | 1260 | Non-toxic | > 100 | >79.3 | 6.7 |  |
| COc1cc(NC(C)CCCNc2nc(C)c(C(=O)OC(C)C)c(-c3ccccc3)n2)c2ncccc2c1 (stereo unspecified) | 4800 |  | Non-toxic |  |  |  |  |
| COc1cc(NC(C)CCCN)c2ncccc2c1 (stereo unspecified) [PRIMAQUINE] | 892 | 8430 |  |  |  |  |  |
| O=C1C(O)=C([C@H]2CC[C@H](c3ccc(Cl)cc3)CC2)C(=O)c2ccccc21 [ATOVAQUONE] |  | 1.8 |  |  |  |  |  |
| CCOC(=O)c1c(C)nc(NCCCC(C)Nc2cc(OC)cc3cccnc23)nc1C (stereo unspecified) | 3780 | 1860 | Non-toxic | 61 | 32.6 |  |  |
| CCOC(=O)c1c(C)nc(NCCCC(C)Nc2cc(OC)cc3cccnc23)nc1-c1ccc(F)cc1 (stereo unspecified) | 3430 |  | Non-toxic |  |  |  |  |
| CCOC(=O)c1c(C)nc(NCCCC(C)Nc2cc(OC)cc3cccnc23)nc1-c1ccc(OC)cc1 (stereo unspecified) | 3280 | 1570 | Non-toxic | > 100 | >63.6 |  |  |

Continued, in another order:

| IC50 (Plasmodium falciparum) [nM] | IC50 (Plasmodium berghei [2]) [nM] | Compound | Activity [1] | CC50 [3] [µM] | Ratio CC50/IC50 [4] | Ratio IC50 (Plasmodium berghei [5]) | Activity (Plasmodium berghei [6]) |
| --- | --- | --- | --- | --- | --- | --- | --- |
| 2000 |  | COC(=O)c1c(C)nc(NCCCC(C)Nc2cc(OC)cc3cccnc23)nc1C (stereo unspecified) | Non-toxic |  |  |  |  |
| 2790 |  | COc1cc(NC(C)CCCNc2nc(C)c(C(=O)OC(C)C)c(-c3ccccc3[N+](=O)[O-])n2)c2ncccc2c1 (stereo unspecified) | Non-toxic |  |  |  |  |
| 1930 |  | COc1cc(NC(C)CCCNc2nc(C)c(C(=O)OC(C)C)c(-c3ccc([N+](=O)[O-])cc3)n2)c2ncccc2c1 (stereo unspecified) | Non-toxic |  |  |  |  |
| 4.4 |  | C[C@H]1[C@H](OC(=O)CCC(=O)O)O[C@@H]2O[C@@]3(C)CC[C@H]4[C@H](C)CC[C@@H]1[C@@]24OO3 [ARTESUNATE] |  |  |  |  |  |
| 2670 | 1500 | COc1cc(NC(C)CCCNc2nc(C)c(C(=O)OC(C)C)c(-c3cccc([N+](=O)[O-])c3)n2)c2ncccc2c1 (stereo unspecified) | Non-toxic | > 100 | >66.6 |  | inactive |
